Data taken from ChEMBL document CHEMBL1250450, “Well-defined regions of the Plasmodium falciparum reticulocyte binding protein homologue 4 mediate interaction with red blood cell membrane” (J Med Chem, 2010).
The source made the active and inactive calls. Residues, ends and D or L forms follow the SMILES beside them.

Assays:
Homo sapiens [1] = species: Homo sapiens; assay: Binding affinity to RBC membrane receptor in 150 uU/mL neuraminidase pretreated human RBC relative to untreated RBC
In short: (§1)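 Human RBCs (60% hematocrit) treated 1 h at 37 °C with neuraminidase (150 μU/mL), chymotrypsin (1 mg/mL) or trypsin (1 mg/mL). Standard radiolabeled-peptide binding then run on treated cells at 20% hematocrit. Binding expressed relative to untreated RBCs set as 100%.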

[2] = Binding affinity to RBC membrane receptor in human RBC assessed as dissociation constant by gamma counter
In short: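 Saturation assay: 7.5 × 10^7 human RBCs incubated in triplicate with 125I-peptide over 0-2200 nM, with or without 6 nmol unlabeled peptide. Cells washed in HBS and counted by gamma counter. Kd, Hill coefficient and sites per cell came from Hill analysis.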

Homo sapiens [3] = species: Homo sapiens; assay: Binding affinity of radio labeled compound to 25 kDa RBC membrane receptor in human RBC cross-linked with bis-(sulfosuccinimidyl)suberate by autoradiography using SDS-PAGE
In short: (§2)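 Radioiodinated peptide (chloramine-T method) incubated with 2.1 × 10^7 human RBCs, then cross-linked with BS3 (1 mg/mL) for 1 h at 4 °C. Reaction stopped with Tris-HCl. Membranes lysed (Tris/NaCl/EDTA/PMSF), mixed with Laemmli buffer, spun 15000g for 15 min, resolved on 12% SDS-PAGE against prestained markers.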

Homo sapiens [4] = species: Homo sapiens; assay: Binding affinity to RBC membrane receptor in 1 mg/mL chymotrypsin pretreated human RBC relative to untreated RBC; in short: as §1
Homo sapiens [5] = species: Homo sapiens; assay: Binding affinity of radio labeled compound to 22 kDa RBC membrane receptor in human RBC cross-linked with bis-(sulfosuccinimidyl)suberate by autoradiography using SDS-PAGE; in short: as §2
Plasmodium falciparum [6] = assay: Antiplasmodial activity against Plasmodium falciparum FCB2 assessed as inhibition of merozoite invasion of human erythrocytes at 200 uM after 18 hrs using hydroethidine staining by flow cytometry; format: functional; settings: FCB2, 18 h
In short: (§3)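 Schizont-synchronized P. falciparum FCB-2 cultures incubated in triplicate with peptide (100 and 200 μM) using normal RBCs or, for the neuraminidase line, neuraminidase-treated RBCs. 37 °C for 18 h under 5% O2, 5% CO2, 90% N2. Cells washed with PBS, hydroethidine-labeled, read by flow cytometry (FL2). Inhibition controls were EGTA- and chloroquine-treated infected RBCs; uninfected RBCs served as invasion control.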

Homo sapiens [7] = species: Homo sapiens; assay: Binding affinity to RBC membrane receptor in 1 mg/mL trypsin pretreated human RBC relative to untreated RBC; in short: as §1
Homo sapiens [8] = species: Homo sapiens; assay: Binding affinity of radio labeled compound to 20 kDa RBC membrane receptor in human RBC cross-linked with bis-(sulfosuccinimidyl)suberate by autoradiography using SDS-PAGE; in short: as §2
Homo sapiens [9] = species: Homo sapiens; assay: Binding affinity to RBC membrane receptor in human RBC assessed as specific binding activity measured as ratio of specifically bound peptide/added peptide by gamma counter
In short: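 1 × 10^8 healthy-donor RBCs incubated in triplicate with four rising concentrations of 125I-peptide (0-560 nM), with or without unlabeled peptide, then washed in HBS (pH 7.4) and gamma-counted. Specific binding (total minus nonspecific) plotted against added peptide; the slope is the specific binding activity. The HABP cutoff is ≥2%.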

Plasmodium falciparum [10] = assay: Antiplasmodial activity against Plasmodium falciparum FCB2 assessed as inhibition of merozoite invasion of neuraminidase pretreated human erythrocytes at 200 uM after 18 hrs using hydroethidine staining by flow cytometry; format: functional; in short: as §3
Homo sapiens [11] = species: Homo sapiens; assay: Binding affinity of radio labeled compound to 32 kDa RBC membrane receptor in human RBC cross-linked with bis-(sulfosuccinimidyl)suberate by autoradiography using SDS-PAGE; in short: as §2
Plasmodium falciparum [12] = assay: Antiplasmodial activity against Plasmodium falciparum FCB2 assessed as inhibition of merozoite invasion of human erythrocytes at 1.85 mg/mL after 18 hrs using hydroethidine staining by flow cytometry; format: functional; parameters: scale not given: the % may be the effect or the level left; in short: as §3
Plasmodium falciparum [13] = assay: Antiplasmodial activity against Plasmodium falciparum FCB2 assessed as inhibition of merozoite invasion of human erythrocytes at 0.93 mg/mL after 18 hrs using hydroethidine staining by flow cytometry; format: functional; parameters: scale not given: the % may be the effect or the level left; in short: as §3
Plasmodium falciparum [14] = assay: Antiplasmodial activity against Plasmodium falciparum FCB2 assessed as inhibition of merozoite invasion of human erythrocytes at 1.9 mg/mL after 18 hrs using hydroethidine staining by flow cytometry; format: functional; parameters: scale not given: the % may be the effect or the level left; in short: as §3

Row | Compound | Activity (Homo sapiens [1]) | Kd [2] | Activity (Homo sapiens [3]) | Activity (Homo sapiens [4]) | Activity (Homo sapiens [5]) | Activity (Homo sapiens [7]) | Activity (Homo sapiens [8]) | Activity (Homo sapiens [9]) | Activity (Homo sapiens [11]) | inhibition at 200 µM (Plasmodium falciparum [6]) | inhibition at 200 µM (Plasmodium falciparum [10]) | Activity (Plasmodium falciparum [12]) | Activity (Plasmodium falciparum [13]) | Activity (Plasmodium falciparum [14])
1 | CC[C@H](C)[C@H](NC(=O)[C@H](CC(=O)O)NC(=O)[C@H](CC(=O)O)NC(=O)[C@@H](NC(=O)[C@H](Cc1ccc(O)cc1)NC(=O)[C@H](CCCCN)NC(=O)[C@H](CCCCN)NC(=O)[C@@H](NC(=O)[C@H](CC(N)=O)NC(=O)[C@@H](NC(=O)[C@@H](N)CS)[C@@H](C)O)[C@@H](C)CC)[C@@H](C)O)C(=O)N[C@@H](CS)C(=O)N[C@@H](CC(C)C)C(=O)N[C@@H](CO)C(=O)N[C@H](C(=O)N[C@@H](CCCCN)C(=O)N1CCC[C@H]1C(=O)N[C@@H](CCCCN)C(=O)N[C@@H](C)C(=O)N[C@@H](CC(C)C)C(=O)O)[C@@H](C)CC (H-CTNIKKYTDDICLSIKPKAL-OH) | 101% | 870 nM | Active | 52.8% | Active | 172% | Active | > 2% | Active | 52% | 47% | – | – | –
2 | CCN(CC)CCCC(C)Nc1ccnc2cc(Cl)ccc12 (centres undefined) [CHLOROQUINE] | – | – | – | – | – | – | – | – | – | – | – | 97% | 96% | –
3 | O=C(O)CN(CCOCCOCCN(CC(=O)O)CC(=O)O)CC(=O)O [EGTAZIC ACID] | – | – | – | – | – | – | – | – | – | – | – | – | – | 90%
4 | H-KHIVNKIQENFKLNQNKYIH-OH | 115% | 590 nM | – | 132% | – | 94.1% | – | > 2% | – | 51% | 51% | – | – | –
5 | H-KIMQNIQQTTNRLKINIKKIY-OH | 129% | 750 nM | – | 60.1% | – | 15.2% | – | > 2% | – | 54% | 46% | – | – | –
6 | H-LFDYTHLWDNAQFTRTKENI-OH | 166% | 1200 nM | – | 31.4% | – | 24.9% | – | > 2% | – | 50% | 58% | – | – | –

Continued, in another order:

Row | Activity (Homo sapiens [1]) | Kd [2] | Activity (Homo sapiens [3]) | Activity (Homo sapiens [4]) | Activity (Homo sapiens [5]) | Activity (Homo sapiens [7]) | Activity (Homo sapiens [8]) | Activity (Homo sapiens [9]) | Activity (Homo sapiens [11]) | Compound | inhibition at 200 µM (Plasmodium falciparum [6]) | inhibition at 200 µM (Plasmodium falciparum [10]) | Activity (Plasmodium falciparum [12]) | Activity (Plasmodium falciparum [13]) | Activity (Plasmodium falciparum [14])
7 | 80.7% | – | Active | 53.3% | Active | 75.2% | Active | > 2% | Active | H-CIQIKKKVDELYNIYDQLFK-OH | 46% | 50% | – | – | –
8 | 94.9% | 850 nM | – | 79.7% | – | 43% | – | > 2% | – | H-LNFTHKTIQQILQQQYKNNT-OH | 45% | 47% | – | – | –
9 | 92.2% | 850 nM | – | 22.5% | – | 43.9% | – | > 2% | – | H-LNTILHRNEQTKNATRSYNM-OH | 47% | 46% | – | – | –
10 | 110% | – | Active | 0.01% | Active | 1.01% | Active | > 2% | Active | H-QEKNTLAQFLYNADIKKYID-OH | 38% | 53% | – | – | –
11 | 93% | 880 nM | Active | 102% | Active | 32% | Active | > 2% | Active | H-QEQNRIYNELQNKIKQIKNV-OH | 85% | 88% | – | – | –
12 | 128% | 590 nM | Active | 288% | Active | 0.03% | Active | > 2% | Active | H-QIYKNELKDRIKETQTKINL-OH | 47% | 49% | – | – | –
13 | 312% | 480 nM | – | 26.3% | – | 16.7% | – | > 2% | – | H-YDKLNEHVINNLYTKSKDSL-OH | 43% | 39% | – | – | –
14 | 153% | 400 nM | Active | 114% | Active | 87% | Active | > 2% | Active | H-YNKNNIKDIYQQFKNIQQQL-OH | 46% | 49% | – | – | –
